Reference: PMC3057960 (Cancer research, 2010)
Peptide text beside a SMILES is read from it.

Assays:
[1] = In vivo stability: urine metabolite analysis by radio HPLC; conditions: mouse urine collected 1 hour post-injection, 3 mice
Method in brief: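 Urine was collected 1 hour after tail-vein injection of radiolabelled test compound (66.3-70.6 μCi in 150 μl PBS) from 3 of the healthy biodistribution mice. Samples were diluted to 1 mL with solvent A (99.9% H2O, 0.1% TFA) and analysed by radio HPLC.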

[2] = Stability in mouse serum by radio HPLC; type: in vitro ADME; conditions: tracer in PBS with equal volume of mouse serum, 37°C, 4 hours
Method in brief: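 Radiotracer in PBS was mixed with an equal volume of mouse serum and incubated at 37°C. Samples taken at 1 and 4 hours were quenched with one volume of solvent A (99.9% H2O, 0.1% TFA) plus one volume of DMF, centrifuged, passed through a 0.2 micron spin filter and analysed by radio HPLC.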

[3] = Repeated imaging in immunocompetent mice, immune response; type: in vivo, mouse; conditions: up to 6 imaging sessions over 8 months, data not shown
[4] = Ex vivo biodistribution in healthy mice; conditions: mouse, iv, total radioactivity
Method in brief: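 Healthy mice (N=5) were anaesthetised and given 66.3-70.6 μCi (2.45-2.61 MBq) of radiolabelled test compound in 150 μl PBS by tail vein, then euthanised 1 hour post-injection. Organs were removed, weighed and gamma counted, giving %ID/g or %ID/cm3. Soft-tissue density was taken as 1 g/cm3. Lung density was lung weight divided by CT volume from pre-injection CT. Mean ± standard error mean.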

With CC(C)C[C@@H]1NC(=O)[C@@H]2CSSC[C@@H](C(=O)NCC(N)=O)NC(=O)[C@H](Cc3ccccc3)NC(=O)CNC(=O)[C@H](CC(N)=O)NC(=O)[C@@H]3CCCN3C(=O)CNC(=O)[C@@H]3CSSC[C@H](NC(=O)[C@H]([C@@H](C)O)NC(=O)[C@H](CC(C)C)NC(=O)[C@@H]4CCCN4C(=O)[C@@H]4CCCN4C(=O)[C@H](CC(N)=O)NC(=O)[C@H](CC(=O)O)NC(=O)CNC(=O)[C@H](CCCNC(=N)N)NC(=O)[C@@H]4CCCN4C(=O)[C@H](CCCNC(=N)N)NC(=O)[C@@H]4CCCN4C(=O)[C@@H](NC(=O)CNC(=O)CN4CCN(CC(=O)O)CCN(CC(=O)O)CCN(CC(=O)O)CC4)CSSC[C@H](NC(=O)CNC(=O)[C@H](C)NC1=O)C(=O)N[C@@H](C(C)C)C(=O)N3)C(=O)N[C@@H](CO)C(=O)N[C@@H](CCC(N)=O)C(=O)N[C@@H](CC(=O)O)C(=O)N[C@@H](CO)C(=O)N[C@@H](CC(=O)O)C(=O)N2 [^64Cu-DOTA-knottin 2.5F, metal not drawn] (HELM PEPTIDE1{[O=C(O)CN1CCN(CC(=O)O)CCN(CC(=O)[*:2])CCN(CC(=O)O)CC1].G.C.P.R.P.R.G.D.N.P.P.L.T.C.S.Q.D.S.D.C.L.A.G.C.V.C.G.P.N.G.F.C.G.[am]}$PEPTIDE1,PEPTIDE1,3:R3-25:R3|PEPTIDE1,PEPTIDE1,15:R3-27:R3|PEPTIDE1,PEPTIDE1,21:R3-33:R3$$$V2.0; N-terminus and C-terminus assumed) the “Stability in vivo, excretion in urine” value [1] was “mainly excreted intact”, the Serum stability [2] was “highly stable” and the “Acute immune response on repeated imaging” value [3] was “without the observation of an acute immune response”. It also gave a tissue uptake per volume at 1 h ([4]; kidneys) of 11.4 ± 1.45 %ID/mL and a tissue uptake per volume at 1 h ([4]; stomach, intestine, spleen, liver) of 1.28 to 2.53 %ID/mL.
